The source of these data is the EternaBench riboswitch data.

Usually apparent Kd stands for the concentration giving half-maximal binding under the conditions of the assay.

In the data set the test system is MS2 coat protein. The data set can be described thus: apparent Kd, MS2 coat protein; higher = weaker binding; RNA-MaP array; FMN 200 µM where present. In outline: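 The titrant was SNAP-549-labelled MS2 coat protein, run from 0.7 or 1.5 nM in doubling steps to 3 µM. It was applied to designs transcribed by stalled E. coli RNA polymerase on Illumina sequencing-chip clusters, without ligand first and then with constant ligand, in 100 mM Tris-HCl pH 7.5, 80 mM KCl, 4 mM MgCl2, BSA, DTT, yeast tRNA and Tween-20. The apparent Kd is the median of filtered per-cluster binding-curve fits, with green signal normalised to red-channel RNA signal and control-cluster median Fmax.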

Where [1] appears, read: designed as: ON switch for flavin mononucleotide, no ligand.
The mark [2] stands for this setting: ligand present: flavin mononucleotide, designed as: ON switch for flavin mononucleotide.
Setting [3] is: designed as: OFF switch for flavin mononucleotide, no ligand.
[4] abbreviates: ligand present: flavin mononucleotide, designed as: OFF switch for flavin mononucleotide.

As to “ACAUGAGGAUCACCCAUGUAAAAUGAAGAAGGUAGAUACUUGAGGAUCACCCAUGUACAUGGGACUAAGGAUAUUCUAAUAAUU”, the “apparent Kd” value was 76.9 nM under setting [1] and 64.3 nM under setting [2].
Regarding “AUAAGUGCAGGAUAUACGGGAAGCUAGCGAAAGCUAGCAAAACAUGAGGAUCACCCAUGUAGAAGGGCACAAUA”, the “apparent Kd” value turned out to be 57.4 nM under setting [3] and 121 nM under setting [4].
Regarding “AGCUACGUUUCGUAGCAGUGUCAUCGAGAAGGCUCAUAUACAUGAGGAUCACCCAUGUUAACAUGGGAGGAUAUCGAUGAUACA”, the “apparent Kd” value under setting [1] amounted to 50.2 nM and the “apparent Kd” value under setting [2] stood at 6.64 nM.
Regarding “GUGGUCAGACAUGAGGAUCACCCAUGUGGAAUAAAUAACGGACAGGAUAUAGAAUAUAGGAUAUACUAGAAGGGUUGAUUGGUG”, the “apparent Kd” value was 55.7 nM under setting [1] and 57.3 nM under setting [2].
Turning to “AAGCGCUACAUGAGGAUCACCCAUGUUCCGAGGCAGAUUUCACAGGAUAUCCCAAUUGGCCCAAGGGAGAAGGGUGAUGGCCAA”, the “apparent Kd” value under setting [1] came to 79.1 nM and the “apparent Kd” value under setting [2] came to 23.6 nM.
With “GUCAGCUCGUGAGGAUAUACAACACUGCUUCGGCAGUGUAUUAAGAUCACAUGAGGAUCACCCAUGUAGAAGGCACGAGCCGAU”, the “apparent Kd” value was determined as 14.3 nM under setting [3] and 271 nM under setting [4].
As for “ACCAGUGCAUGAGGAUAUCACAUCGGUAUCCUCCAGUGCGGCGUUCGACAUGAGGAUCACCCAUGUGAGAAGGCAUGAACUCGG”, the “apparent Kd” value reads like this: under setting [3], 15.6 nM; under setting [4], 18.6 nM.
With “GGUACCAACACAGGAUAUGCUAUCCUUUGGGUAGCAGAAGGGUGAAACAUGAGGAUCACCCAUGUGGUGCCACCCGGUGACGGG”, the “apparent Kd” value reads like this: under setting [1], 1180 nM; under setting [2], 89.2 nM.
The like results for “AUAGGUUAAGGAGGAUAUAGAGGGAGAAGUACACAUGAGGAUCACCCAUGUAUUUAAUUAGUUUACUAGAAGGCUUAUGAUUGU” were, in that order, 46.6 nM and 53.8 nM.
With “GGGUCCAACACAGGAUAUGCUGGACUUUGUCCAGCAGAAGGGUGAAGAACAUGAGGAUCACCCAUGUGGAUCCAUAUAUUUAAU”, the “apparent Kd” value stood at 236 nM under setting [1] and 17.9 nM under setting [2].
For “CGAGUUUUUGAGAAGGCAUAAUAUAUAAUACCACAUGUUUACAUGAGGAUCACCCAUGUUUCCUAUGAGGAUAUCAGAAUAUCG”, the “apparent Kd” value stood at 16.1 nM under setting [3] and 14.4 nM under setting [4].
Take “UUGGACAGCUAGAACUGUUAAGUACAUGAGGAUCACCCAUGUCAGGAUAUCCUUCCGCAAUGCGAGGAGAAGGGACAGGGUCCC”: the “apparent Kd” value was determined as 53.7 nM under setting [3] and 124 nM under setting [4].
“GUGCGUGGCUAGGAUAUUGUGGAGUUUAGUCAGCGAGAAGGAGCCACAUGAGGAUCACCCAUGUGGUGUAGCUC”: the “apparent Kd” value reads like this: under setting [3], 17.2 nM; under setting [4], 94.5 nM.
As to “UCAUGGAAGUAGAAGGGUAAUAUAUUAGAUUUUACUAUUAGAUGUAGAUAUACAGGAUAUGCGAACAUGAGGAUCACCCAUGUG”, the “apparent Kd” value is, setting by setting: under setting [3], 62.7 nM; under setting [4], 35.6 nM.
Take “AGCUAGAGAGGAUAUACGUAGGAAAAAAAAGUCUGAUCCCUACAUGAGGAUCACCCAUGUAGAAGGCUCUGGCA”: the “apparent Kd” value turned out to be 91.5 nM under setting [3] and 81.8 nM under setting [4].
As for “UCCGCUCGAGGAUAUACAUGAGGAUCACCCAUGUUUCCCUGUUGCUUGGCCUCAGGAUGUAGAAGGCGACGCUA”, the “apparent Kd” value came out at 17.6 nM under setting [3] and 19.8 nM under setting [4].
Turning to “GAGAAGAGGGAAGGAUAUACAUGAGGAUCACCCAUGUAGAUAGGUUUAAUAGGUUGUUGUUGUUUGUAGAAGGUCCGGUUUGUU”, the “apparent Kd” value was 18 nM under setting [3] and 16.8 nM under setting [4].
Take “UGGUACUAGGGAGGAUAUGGGAAGAUACAUGAGGAUCACCCAUGUUUAAGAAUGCCGAGAGGUAACUAGAAGGCCCUAGUACCU”: the “apparent Kd” value amounted to 455 nM under setting [1] and 15.1 nM under setting [2].
Regarding “CACGUACAUGAGGAUCACCCAUGUUAGGAUAUGUUUACCGGAAGGCAUUCUUGGGUAAACAGAAGGGACGAAAC”, the “apparent Kd” value under setting [3] came out at 22.5 nM and the “apparent Kd” value under setting [4] came to 31.8 nM.
With “CGGACAAUGCCCGAGACAUGAGGAUCACCCAUGUUAGCAGCACAGGAUAUCAUGUUUUGUAAAGGUGAGAAGGGUGAUUGCAUC”, the “apparent Kd” value amounted to 102 nM under setting [1] and 68.2 nM under setting [2].
With “UAUGAACAUGAGGAUCACCCAUGUGGUAAGAUCACAGGAUAUCACCUCGGACGUGCGAUGUGAGAAGGGUGAUGGU”, the “apparent Kd” value by setting is: under setting [1], 585 nM; under setting [2], 113 nM.
With “UUUCUCUGGGCGUCUUCUUACAUGAGGAUCACCCAUGUUUCAUAGGAUAUGCUAUAGUGUUACAUGCAGAAGGAUGUUUGUUUU”, the “apparent Kd” value runs as follows: under setting [3], 234 nM; under setting [4], 474 nM.
Regarding “CUCAAACAUGAGGAUCACCCAUGUGUUGUCAUGGGAGGAUAUCUAAGUUCGUUGUAGUCGGGAGAAGGCCUAUGUC”, the “apparent Kd” value runs as follows: under setting [1], 134 nM; under setting [2], 47.2 nM.
Regarding “GUAGAGUCAGGAUAUACGAGAUCGAAAGAUCGUCGAUCCUUACAUGAGGAUCACCCAUGUAGAAGGGACUCUAC”, the “apparent Kd” value came out at 22.7 nM under setting [3] and 238 nM under setting [4].
Consider “AGGUCAACCACAGGAUAUGGCUAGCAUAGCUAGCCAGAAGGGUGGUCGUUGCCAUGUAAAUACAUGAGGAUCACCCAUGUAUCC”, for which the “apparent Kd” value runs as follows: under setting [1], 190 nM; under setting [2], 49.5 nM.
On to “AUCACGUAAGGAUAUUCCUACGCAGACAUGAGGAUCACCCAUGUGUUAGUGAAGAAUCGAGGAGAAGGUACAAUGG”, for which the “apparent Kd” value reads like this: under setting [3], 29.5 nM; under setting [4], 26.8 nM.
For the sequence “GCUAUCGGGUGAGGAUAUAUGAUUGUGAUUAAAAUAGAAGGCAUCUCAGAAGACAUGAGGAUCACCCAUGUAGUUAAGAUGGCA”, the “apparent Kd” value under setting [1] turned out to be 34.1 nM and the “apparent Kd” value under setting [2] stood at 22.7 nM.
As for “GUCGGAAACGACAAUGAUAGGACUGAGGAUAUACGUAAUAUUAUCCAUACAUGAGGAUCACCCAUGUAGAAGGCAGUCCUAUCU”, the “apparent Kd” value came out at 5.85 nM under setting [3] and 6.02 nM under setting [4].
Consider “CCGGGACAUGAGGAUCACCCAUGUUUCGUUUGUAGUAAAGCACAGGAUAUGAUGAAACAGGUUUCUCAGAAGGGUGUUCCGAAA”, for which the “apparent Kd” value runs as follows: under setting [1], 91 nM; under setting [2], 75.4 nM.
Take “AACACUUAAAAGUGAGGCGAUAGGUAGGAUAUACAUGAGGAUCACCCAUGUAUGGGCUAUCUGCGGUAGAAGGACCUCUGGCCC”: the “apparent Kd” value runs as follows: under setting [3], 6.44 nM; under setting [4], 8.84 nM.
Regarding “UAUAUGUCAGGAUAUUAGUUGUGUUAGAAUUUAUCUUCUGCUGAGAAGGGACAUGAGGAUCACCCAUGUUCCUC”, the “apparent Kd” value amounted to 14.5 nM under setting [3] and 16 nM under setting [4].
In the same order, the values of “UCGAACGGAAACAAAGUCUUCGGACAUGAGGAUCACCCAUGUAAGGAUAUGCCUACUAAAAGUAGGCAGAAGGUACGCGUUCGA” are 22.1 nM and 51.1 nM.
Consider “GGAUCUUGGGUCAGGAUAUGCUGAUAGUUAUGUCAGCAGAAGGGACAUGAGGAUCACCCAUGUGCUCGGUUUUG”, for which the “apparent Kd” value came to 11.1 nM under setting [3] and 19.7 nM under setting [4].
In the same order, the values of “AAAAAACAUGAGGAUCACCCAUGUGAGGAUAUGAUGAAAGAUUGAAAAAGGUUGAAAGUCAGAAGGUAUGUGAA” are 56.9 nM and 59.7 nM.
“GUAGCUAUCGGAGGAUAUUCAUACCGGAAACGGACAUGAGGAUCACCCAUGUGGCGAAAGCCGUGGGAGAAGGCCGAUAGCUAC”: the “apparent Kd” value was found to be 875 nM under setting [1] and 43 nM under setting [2].
With “AGAAACUACGAGAAGGACAUGUGAACCUUCAAUUACAUGAGGAUCACCCAUGUAGGAUAUCGUAGUUUCAGGAUCGUGAGAUCA”, the “apparent Kd” value reads like this: under setting [3], 16.7 nM; under setting [4], 115 nM.
